# Sampled rows, rich in hits. Any-hit rate of the full collection: about 2.1%.
# PDI turbidity = blocks human protein disulfide isomerase activity; P07237; PDI insulin aggregation turbidity, A650, 90 min; inhibition, % at 10 µM; hit rate 0.052% among 350,000;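 active = mean inhibition across replicates of 30% or more, whatever share of single replicates reach that level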
# ARNT TACC3 PPI = ARNT/TACC3 interaction disruption; AlphaScreen His-ARNT PAS-B/GST-TACC3 binding, luminescence; TACC3 fragment carries E629A point mutation; inhibition, % at 9.99 µM; hit rate 0.66% among 390,000;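 active = mean inhibition of replicates at least 50% and at least half of replicates each reaching 50%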;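 also: 0% = complete ARNT plus TACC3 wells and 100% = ARNT alone without TACC3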
# FN deposition inh = fibronectin deposition inhibition. inhibition, % at 12.6 µM. hit rate 0.086% among 350,000. AH1F fibroblasts, Alexa488-fibronectin deposition fluorescence, overnight;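 active = mean inhibition across replicates of 30% or more, regardless of how many single replicates reach that level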;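 also: positive control wells lacked labelled fibronectin entirely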
#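 Assay system: AH1F fibroblasts / Quantity: 10000 cells per well / Medium: DMEM plus 2% serum, read in PBS / Reagent: labelled fibronectin 24 nM / Dosing: single dose, pinned / Times: 1 h cell attachment, overnight exposure to compound and label / Signal: fluorescence, ex 485 nm, em 525 nm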
# MLL AF4-AF9 inh = MLL-AF4/AF9 protein interaction inhibition | P42568 | AlphaScreen, biotin-AF4 peptide binding to FLAG-AF9 | inhibition, % at 10 µM | hit rate 0.47% among 350,000;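 active = every replicate reaching a set inhibition limit, whatever the replicate mean, cut at about 25% in these data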;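 also: 0% = plate neutral control median and 100% = total signal loss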
# Target sequence (P42568 whole entry, looked up): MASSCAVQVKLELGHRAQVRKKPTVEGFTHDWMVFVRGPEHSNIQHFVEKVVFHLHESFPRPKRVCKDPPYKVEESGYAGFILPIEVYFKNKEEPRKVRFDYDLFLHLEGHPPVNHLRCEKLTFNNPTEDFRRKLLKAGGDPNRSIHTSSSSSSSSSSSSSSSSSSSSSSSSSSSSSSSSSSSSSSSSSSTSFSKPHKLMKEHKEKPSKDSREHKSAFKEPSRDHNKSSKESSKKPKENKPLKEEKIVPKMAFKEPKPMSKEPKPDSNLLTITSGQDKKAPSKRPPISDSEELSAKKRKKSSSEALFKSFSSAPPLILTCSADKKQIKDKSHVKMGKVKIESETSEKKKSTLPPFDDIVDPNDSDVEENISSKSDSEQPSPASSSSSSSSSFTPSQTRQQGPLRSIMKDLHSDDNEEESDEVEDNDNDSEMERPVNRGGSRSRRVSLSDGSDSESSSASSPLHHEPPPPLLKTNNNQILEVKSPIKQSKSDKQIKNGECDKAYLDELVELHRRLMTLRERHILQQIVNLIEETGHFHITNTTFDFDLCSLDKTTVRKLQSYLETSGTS
# FGF22 binding = shifts melting point of recombinant human FGF22; recombinant FGF22 thermal shift, SYPRO orange fluorescence; percent of sucrose octasulfate shift, DMSO zero; hit rate 1.5% among 340,000; AID 651658; activity (Tm shift, normalised), % at 9.99 µM;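 active = mean Tm shift, scaled 0 neutral to 100 positive control, at about 1.3% or above, every replicate too, limit read from the data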
# ERp5 inh = inhibitors of human ERp5 | Q15084 | ERp5 insulin aggregation, absorbance 650 nm, 90 min | inhibition, % at 9.99 µM | hit rate 0.05% among 350,000 | AID 651711;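 active = mean replicate inhibition above about 25%, with every replicate also reaching it, limit read from the data, passing the limit was not always enough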
# An asterisk follows results filed as active; nt = no result shown; ! = not confirmed by another sample.
SMILES,PDI turbidity,ARNT TACC3 PPI,FN deposition inh,MLL AF4-AF9 inh,FGF22 binding,ERp5 inh
Cc1ccc(S(=O)(=O)Nc2ccc3cn[nH]c3c2)cc1,5,1,-5,0,0,-4
COc1ccc(NC(=O)Nc2ccc3c(c2)C(=O)N([C@@H](C)CO)C[C@H](C)[C@H](CN(C)C(=O)NC2CCCCC2)OCCCC[C@H](C)O3)cc1,nt,12,nt,0,0,0
CC(C)CCNC(=O)c1ccc2c(c1)ncn2C1CCCC1,-2,1,0,-1,45*,-2
O=C(CCN1CCOCC1)N/N=C/c1cc(Br)cc(Br)c1O,12,70*,5,10,0,4
CCOC(=O)N1CCC(NCCNC(=O)c2ccc(Cl)cc2)CC1,21,-5,-6,nt,nt,nt
O=C(N/N=C/c1ccco1)c1ccccn1,-4,67*,8,nt,nt,nt
CN1C(=O)c2cc(NC(=O)c3ccc(F)cc3)ccc2OC[C@@H]2O[C@H](CC(=O)NCC3CCCCC3)CC[C@@H]21,nt,-10,-9,-1,0,4
Cc1ccccc1NC(=O)/C=C1\SC(=O)NC1=O,-10,-2,17,-2,44*,3
CN(C)c1ccc(-n2cccc2/C=C/[N+](=O)[O-])cc1,-5,8,nt,25*,0,0
O=C(Nc1ccc2c(c1)[C@@H]1C[C@H](CC(=O)N3CCc4ccccc4C3)O[C@H](CO)[C@@H]1O2)c1ccc2c(c1)OCO2,nt,48*,5,-5,0,-9
c1ccc(N2CCN(c3nc(-c4cccs4)nc4ccccc34)CC2)cc1,2,nt,1,3,43*,7
CCCCNC(=O)c1c(CSc2ccc(Cl)cc2)noc1C(=O)NCCC,0,-20,1,-5,0,-1
Cc1noc(C)c1NC(=O)N(C)C[C@@H]1Oc2ccc(NC(=O)Cc3cn(C)c4ccccc34)cc2C(=O)N([C@H](C)CO)C[C@H]1C,nt,-1,nt,-11,-1,-1
O=C(CCc1ccccc1)OCC(=O)c1ccc(Br)cc1,-5,33,-24,-10,43*,-3
CC(C)(c1cc(Br)c(O)c(Br)c1)c1cc(Br)c(O)c(Br)c1,nt,nt,nt,nt,1.6*,-2
O=C(NC1CCC1)[C@H]1[C@H](CO)[C@H]2Cn3c(cccc3=O)[C@@H]1N2CC1CCCC1,nt,nt,nt,-2,nt,7
CN(C)c1cccc(C(=O)N/C=C/n2cnc3cc(C(F)(F)F)ccc32)c1,3,1,-2,0,43*,4
COc1cccc(CN(C)Cc2nc3cc(C(F)(F)F)ccc3c(=O)[nH]2)c1,2,-3,4,36*,0,11
O=c1c(CN2CCN(c3ccccn3)CC2)coc2ccccc12,-7,1,-3,-2,44*,-5
CCOC(=O)C(CC)Sc1ccc2nnc(CCNS(=O)(=O)c3ccccc3)n2n1 (centres undefined),0,-1,3,-1,44*,1
Cc1ccccc1C(=O)Nc1ccc(C(=O)N/N=C/c2ccncc2)cc1,-1,38,-4,2,0,1
O=C(C[C@H]1CC[C@@H]2[C@H](COC[C@H](O)CN2Cc2nccs2)O1)NCc1ccc(F)cc1,nt,-3,-5,-3,0,-1
CCOc1ncccc1C(=O)Nc1ccc(F)c(F)c1,4,-4,1,-4,43*,-1
CC(=O)Nc1ccc(S(=O)(=O)N2CCN(c3cc(C)ccc3C)CC2)cc1,nt,5,3,3,0,2
C[C@H]1CN([C@@H](C)CO)C(=O)Cc2cc(NC(=O)Nc3ccc4c(c3)OCO4)ccc2O[C@@H]1CN(C)CC1CCCCC1,nt,15,nt,10,0,-3
SMILES,PDI turbidity,ARNT TACC3 PPI,FN deposition inh,MLL AF4-AF9 inh,FGF22 binding,ERp5 inh
Cc1ccc(-c2nc(C#N)c(N3CCC(C)CC3)o2)cc1,1,31,-2,28*,0,3
O=C(N[C@H]1CC[C@@H](CCn2cc(C3CC3)nn2)O[C@@H]1CO)c1cccnc1,nt,-18,9,0,0,-4
CC(C)COC(=O)CNc1n[nH]c(=S)[nH]c1=O,-3,4,nt,9,0,-3
C[C@@H]1CN([C@H](C)CO)C(=O)c2cc(C3=CCCC3)cnc2O[C@H]1CN(C)C(=O)C1CCOCC1,nt,0,nt,-2,0,-4
CS(=O)(=O)N1C[C@@H]2C(c3ccc(Br)cc3)[C@H](C1)N2CC(F)(F)F (some centres undefined),nt,nt,-1,nt,nt,nt
O=C(c1cc([N+](=O)[O-])ccc1N1CCOCC1)N1CCOCC1,9,nt,-1,-6,43*,1
c1cnc2ncc3sccc3c2c1,5,1,5,-2,43*,2
COc1ccc(CN=C2NN=C(c3cccc(OC)c3)CS2)cc1,-1,12,1,2,43*,-3
CC(C)CC(=O)Nc1cccc(-c2nc3ncccc3o2)c1,0,12,5,-3,0,0
COc1cccc(S(=O)(=O)N[C@H]2CC[C@@H](CC(=O)NC3CCC3)O[C@@H]2CO)c1,nt,-2,nt,0,0,-2
COc1ccccc1NC(=O)c1cc2c(CO)cnc(C)c2oc1=Nc1cc(OC)c(OC)c(OC)c1,-15,-10,17,-5,0,1
CCCNC(=O)C[C@@H]1CC[C@@H]2[C@H](COC[C@H](O)CN2C(=O)Nc2ccccc2OC)O1,nt,-5,-10,-10,0,0
Cc1ccccc1CC1(CO)CCCN(Cc2ccc(C#CC(C)(C)O)cc2)C1 (centres undefined),-1,nt,-2,1,43*,3
O=C(CCNS(=O)(=O)c1ccc(Cl)cc1)OCC(=O)N1CCN(C(=O)c2ccco2)CC1,1,nt,0,3,13*,-1
CO[C@@H]1CN(C)C(=O)c2ccc(NC(=O)NC(C)C)cc2OC[C@@H](C)N(C(=O)NC(C)C)C[C@@H]1C,nt,-8,-3,0,-1,7
CN(C)C(=O)C[C@@H]1C=C[C@@H](NC(=O)C2CC2)[C@H](CO)O1,nt,0,-1,-1,0,-6
COc1ccc(C#Cc2ccc3c(c2)[C@@H]2[C@@H](CCN2C(=O)C2CC2)[C@@H](CO)N3)cc1,nt,-16,-3,-4,0,-3
COC(=O)c1ccccc1NC(=O)Nc1cccc(C)n1,14,nt,-4,-2,43*,4
COc1ccccc1CN1C[C@H](C)[C@H](OC)CN(C)C(=O)c2ccc(NC(C)=O)cc2OC[C@H]1C,nt,-11,1,2,0,-1
CCc1ccc(S(=O)(=O)Nc2ccc(O)c3c(=O)cc(-c4ccccc4Cl)oc23)cc1,11,-2,-5,1,19*,5

# Assay outcomes from PubChem BioAssay.
